Experimental data pooled from the literature.
Lines come from different studies, so protocols differ.
Target: Misshapen-like kinase 1 (MINK1, Homo sapiens, UniProt Q8N4C8)

`COc1ccc(COc2ccc(Cc3cnc(N)nc3N)cc2OC)cc1` has a remaining signal of 86.5% (cell-free assay; 0.5 µM).
The inhibition of `Cc1ccc(Nc2nccc(N(C)c3ccc4c(C)n(C)nc4c3)n2)cc1S(N)(=O)=O` is reported as 23% (enzyme activity; inhibitor; 0.3 µM).
`COc1cc(-c2cc(-c3ccc(N4CCNCC4)cc3)cnc2N)cc(OC)c1OC` gave an inhibition of 89% (enzyme activity; inhibitor; 1 µM).
`CC(C)(O)[C@H]1CC[C@H](Nc2ccc3ncc(-c4cccc(C(F)(F)F)c4)n3n2)CC1` gave a remaining activity of 97% (enzyme activity; inhibitor; 1 µM).
`CN1CC(Oc2cnc(C#N)cc2-c2ccn3nc(NC(=O)C4CC4)cc3c2)C1` gave an inhibition of 13% (enzyme activity; inhibitor; 1 µM).
For `C[C@@H]1CN(c2cc(-c3n[nH]c4ccc(OC5(C)CC5)cc34)ncn2)C[C@H](C)O1`, the remaining binding was 84% (cell-free assay; competition with immobilised ligand; 0.1 µM).
The remaining activity of `COc1cc(Cl)c(C(=O)N[C@@H](CN[C@H]2CC[C@@H](N)CC2)Cc2ccc(C#N)cc2)cc1-c1ccc(CN[C@H](C)c2ccc(C)cc2)o1` is reported as 94% (enzyme activity; inhibitor; 1 µM).
The remaining binding of `O=S(=O)(NC1CCC(c2cc(F)ccc2F)(S(=O)(=O)c2ccc(Cl)cc2)CC1)C(F)(F)F` (stereo not shown) is reported as 100% (cell-free assay; competition with immobilised ligand; 1 µM).
The remaining signal of `COc1cc2c(Nc3ccc(Br)cc3F)ncnc2cc1OCC1CCN(C)CC1` is reported as 81.5% (cell-free assay; 0.5 µM).
With `C=CC(=O)Nc1cc(Nc2nccc(Nc3cc(Cl)c(F)cc3C(C)(C)O)n2)c(OC)cc1N1CC[C@@H](N(C)C)C1` the inhibition was -3% (enzyme activity; inhibitor; 1 µM).
The remaining binding of `NS(=O)(=O)c1cc(NC(=O)Cc2ccccc2)ccc1Oc1cccc(Cl)c1` is reported as 90% (cell-free assay; competition with immobilised ligand; 1 µM).
The inhibition of `CNC(=O)c1cc(Oc2ccc(NC(=O)Nc3ccc(Cl)c(C(F)(F)F)c3)cc2)ccn1` is reported as 14% (enzyme activity; inhibitor; 0.3 µM).
`COc1ccc2c(c1)O[C@@H](c1ccc(OC)c(OC)c1)C[C@H]2NC(=O)C1(c2ccc3c(c2)OC(F)(F)O3)CC1` gave a remaining binding of 77% (cell-free assay; competition with immobilised ligand; 1 µM).
With `COc1cc(Nc2cnc(C#N)c(O[C@H](C)CN(C)C)n2)ncc1-c1cnn(C)c1` the remaining activity was 67% (enzyme activity; inhibitor; radiometric; 10 µM).
The remaining activity of `FC(F)c1nc2ccccc2n1-c1nc(N2CCOCC2)nc(N2CCOCC2)n1` is reported as 102% (enzyme activity; inhibitor; 10 µM).
`CC/C(=N\NC(=O)NCc1cccc(O)c1)c1ccc(O)c(C)c1O` gave an inhibition of -1% (enzyme activity; inhibitor; 0.1 µM).
The activity vs control of `FC(F)(F)Oc1cccc(-c2cnc3ccc(-c4ccncc4)nn23)c1` is reported as 58% (enzyme activity; inhibitor; radiometric; 1 µM).
The remaining signal of `N#CCCc1ccc2c(c1)-c1[nH]c3ccc([N+](=O)[O-])cc3c1CC(=O)N2` is reported as 29.9% (cell-free assay; 0.5 µM).
The inhibition of `CCN(CC)CCNC(=O)c1c(C)[nH]c(/C=C2\C(=O)Nc3ccc(F)cc32)c1C` is reported as 94% (enzyme activity; inhibitor; 10 µM).
The remaining binding of `COc1cc(-c2cn(C3CCc4c(F)cccc4N(CC(F)(F)F)C3=O)nn2)ccc1-n1cnc(C)c1` (stereo not shown) is reported as 84% (cell-free assay; competition with immobilised ligand; 1 µM).
`Cc1cc(NC(=O)c2cccc3cc(-c4cccc5[nH]nc(N)c45)ccc23)ccc1F` has an activity vs control of 110% (enzyme activity; inhibitor; 0.1 µM).
With `CN(C)C1CCN(CC#Cc2nn(C3CCCC3)c3nc(NCc4ccccc4)ncc23)C1` (stereo not shown) the inhibition was 17% (enzyme activity; inhibitor; FRET; 1 µM).
The remaining signal of `Nc1ncnc2occ(-c3ccc(NC(=O)Nc4cc(C(F)(F)F)ccc4F)cc3)c12` is reported as 1.5% (cell-free assay; inhibitor; 20 µM).
The remaining activity of `CC(C)(C)c1nc(-c2cccc(NS(=O)(=O)c3c(F)cccc3F)c2F)c(-c2ccnc(N)n2)s1` is reported as 100% (enzyme activity; inhibitor; radiometric; 1 µM).
With `O=C(N1CCS(=O)(=O)CC1)N1C[C@H](c2ccc(OC(F)(F)F)cc2)C[C@H](c2nc(C3CC3)no2)C1` the remaining binding was 99% (cell-free assay; competition with immobilised ligand; 1 µM).
`O=C(Nc1cnn(-c2csc(C(=O)NC3COC3)c2)c1)Nc1c(F)cccc1Cl` has a remaining activity of 62.2% (enzyme activity; inhibitor; 5 µM).
The remaining activity of `Cc1ccc(C(=O)Nc2ccc(CN3CCN(C)CC3)c(C(F)(F)F)c2)cc1C#Cc1cnc2cccnn12` is reported as 45% (enzyme activity; inhibitor; 23.5 nM).
The remaining binding of `Cc1noc([C@H]2C[C@@H](c3ccc(C(F)(F)F)cc3)CN(C(=O)N3CCS(=O)(=O)C3)C2)n1` is reported as 100% (cell-free assay; competition with immobilised ligand; 1 µM).
With `COc1cc2ncnc(Nc3ccc(Oc4ccccc4)c(C)c3C)c2cc1OC` the inhibition was -1% (enzyme activity; inhibitor; 1 µM).
The remaining binding of `CNC(=O)c1ccc(Nc2ncc(C(F)(F)F)c(NCc3nccnc3N(C)S(C)(=O)=O)n2)cc1` is reported as 44% (cell-free assay; competition with immobilised ligand; 0.1 µM).
With `Cc1ccc(NC(=O)c2ccc(C)c(C(F)(F)F)c2)cc1C#Cc1nn(C2CCC(O)CC2)c2ncnc(N)c12` (stereo not shown) the remaining signal was 25% (cell-free assay; 10 µM).
